ChEMBL document CHEMBL4425135, “Novel C-Ring-Hydroxy-Substituted Controlled Deactivation Cannabinergic Analogues” (J Med Chem, 2016)
The source made the active and inactive calls. The rule behind the calls is not given here.

Legend:
[1] = biological target: T1, Cannabinoid receptor 1 (Rattus norvegicus, UniProt P20272); assay: Displacement of [3H]CP55940 from CB1 receptor in rat brain membranes by scintillation counting method; assay type: cell membranes
In short: (§1)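 Competition binding against [3H]CP-55,940 using rat brain membranes (CB1) or membranes of HEK293 cells expressing mouse or human CB2. IC50 from nonlinear regression, converted to Ki. Each experiment run in triplicate; Ki is the mean of three independent experiments.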

[2] = biological target: T2, Cannabinoid receptor 2 (Mus musculus, UniProt P47936); assay: Displacement of [3H]CP55940 from mouse CB2 receptor expressed in HEK293 cell membranes by scintillation counting method; in short: as §1
T2 sequence (P47936 whole entry): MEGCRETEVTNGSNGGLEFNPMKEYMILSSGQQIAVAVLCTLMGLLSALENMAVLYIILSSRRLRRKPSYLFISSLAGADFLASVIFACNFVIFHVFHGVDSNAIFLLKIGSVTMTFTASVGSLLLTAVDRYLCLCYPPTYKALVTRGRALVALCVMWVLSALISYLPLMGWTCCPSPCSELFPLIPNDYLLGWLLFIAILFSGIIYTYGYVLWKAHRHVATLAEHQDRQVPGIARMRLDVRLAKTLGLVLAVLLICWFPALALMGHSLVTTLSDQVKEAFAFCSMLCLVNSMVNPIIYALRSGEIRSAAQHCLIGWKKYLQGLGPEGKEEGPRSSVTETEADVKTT

[3] = Half life in mouse plasma assessed as esterase-mediated compound hydrolysis at 200 uM by HPLC method; assay type: ADME, cell-free
In short: (§2)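 Compound diluted to 200 μM in mouse or rat plasma and shaken at 37 °C, 100 rpm. Samples taken at timed points, diluted 1:4 in acetonitrile and centrifuged. Supernatant analysed by reversed-phase C18 HPLC, acetonitrile/acidified water gradient, UV detection. 4-Nitrophenyl butyrate run as control in each experiment. Half-life from exponential decay fit.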

[4] = Half life in rat plasma assessed as esterase-mediated compound hydrolysis at 200 uM by HPLC method; assay type: ADME, cell-free; in short: as §2
[5] = biological target: T3, Cannabinoid receptor 2 (Homo sapiens, UniProt P34972); assay: Displacement of [3H]CP55940 from human CB2 receptor expressed in HEK293 cell membranes by scintillation counting method; in short: as §1
T3 sequence (P34972 whole entry): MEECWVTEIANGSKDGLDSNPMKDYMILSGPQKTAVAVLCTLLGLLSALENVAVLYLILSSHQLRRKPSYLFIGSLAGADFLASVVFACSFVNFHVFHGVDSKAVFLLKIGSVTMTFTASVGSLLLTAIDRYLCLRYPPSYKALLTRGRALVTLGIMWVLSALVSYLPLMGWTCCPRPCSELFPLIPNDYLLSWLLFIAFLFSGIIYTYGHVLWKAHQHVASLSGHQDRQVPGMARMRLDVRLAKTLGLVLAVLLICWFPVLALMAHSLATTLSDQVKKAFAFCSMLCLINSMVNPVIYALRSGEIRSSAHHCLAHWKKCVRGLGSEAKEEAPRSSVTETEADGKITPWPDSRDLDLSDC

[6] = biological target: T1, Cannabinoid receptor 1; assay: Agonist activity at rat CB1 receptor expressed in HEK293 cells assessed as decrease in forskolin-stimulated cAMP levels after 30 mins; assay type: functional, cell-based
In short: (§3)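 Stably transfected HEK293 cells harvested with Versene, washed in HBSS, resuspended in stimulation buffer. Cells exposed to graded compound concentrations in buffer containing forskolin (2 μM final), 30 min at room temperature. cAMP read by TR-FRET (Eu-cAMP tracer plus ULight anti-cAMP antibody, 60 min room temperature). EC50 from nonlinear regression.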

[7] = biological target: Cannabinoid receptor 1 (Rattus norvegicus) (UniProt P20272); assay: Agonist activity at rat CB1 receptor expressed in HEK293 cells assessed as decrease in forskolin-stimulated cAMP levels at 500 nM after 30 mins relative to CP-55940; assay type: functional, cell-based
Chain of Cannabinoid receptor 1 (Rattus norvegicus) (P20272 whole entry): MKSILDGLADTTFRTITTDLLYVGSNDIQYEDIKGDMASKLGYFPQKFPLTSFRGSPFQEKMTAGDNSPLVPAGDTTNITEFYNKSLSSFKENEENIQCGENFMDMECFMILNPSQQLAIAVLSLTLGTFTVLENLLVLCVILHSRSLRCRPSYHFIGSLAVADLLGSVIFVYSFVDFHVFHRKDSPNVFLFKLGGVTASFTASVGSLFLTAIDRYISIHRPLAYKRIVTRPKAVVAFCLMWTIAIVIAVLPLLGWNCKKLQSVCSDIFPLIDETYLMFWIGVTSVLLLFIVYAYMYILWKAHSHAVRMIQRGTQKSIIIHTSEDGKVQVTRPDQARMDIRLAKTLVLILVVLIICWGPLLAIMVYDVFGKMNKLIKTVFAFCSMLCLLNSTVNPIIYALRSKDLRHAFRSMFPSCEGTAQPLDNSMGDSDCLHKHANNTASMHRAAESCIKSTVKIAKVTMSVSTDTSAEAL

[8] = biological target: T3, Cannabinoid receptor 2; assay: Agonist activity at human CB2 receptor expressed in HEK293 cells assessed as decrease in forskolin-stimulated cAMP levels after 30 mins; assay type: functional, cell-based; in short: as §3
[9] = biological target: T3, Cannabinoid receptor 2; assay: Agonist activity at human CB2 receptor expressed in HEK293 cells assessed as decrease in forskolin-stimulated cAMP levels at 500 nM after 30 mins relative to CP-55940; assay type: functional, cell-based
[10] = tested on: Rattus norvegicus; assay: Hypothermic activity in Sprague-Dawley rat assessed as decrease in rectal body temperature at 1 mg/kg, sc measured over 6 hrs; assay type: functional
In short: (§4)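 Female Sprague-Dawley rats, 250–350 g, n = 6/group, retested with ≥5 days between sessions. Dosed sc (1.0 mL/kg) in 20% ethanol/20% alkamuls/60% saline diluted with saline. Rectal thermistor at 6 cm depth. Two baselines 15 min apart, then readings every 30 min for 3 h and hourly to 6 h. Change taken from mean baseline.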

[11] = tested on: Rattus norvegicus; assay: Hypothermic activity in sc dosed Sprague-Dawley rat assessed as decrease in rectal body temperature measured over 6 hrs; assay type: functional; in short: as §4
[12] = tested on: Rattus norvegicus; assay: Hypothermic activity in Sprague-Dawley rat assessed as decrease in rectal body temperature at 0.1 mg/kg, sc measured over 6 hrs; assay type: functional; in short: as §4
[13] = tested on: Rattus norvegicus; assay: Hypothermic activity in Sprague-Dawley rat assessed as decrease in rectal body temperature at 0.1 mg/kg, sc after 6 hrs; assay type: functional, organism-based; in short: as §4
[14] = tested on: Rattus norvegicus; assay: Hypothermic activity in Sprague-Dawley rat assessed as time required for decrease in rectal body temperature at 0.01 to 1 mg/kg, sc; assay type: functional; in short: as §4
[15] = tested on: Mus musculus; assay: Analgesic activity in CD1 mouse assessed as increase in tail flick latency at 1 mg/kg, ip measured at 20 mins relative to control; assay type: functional
In short: (§5)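 Male CD-1 mice, 30–35 g, n = 6, each used once, habituated over three mock sessions at 38 °C. Tail-flick latency in a 52 °C water bath at baseline, then 20, 60, 180 and 360 min after ip dosing (10 mL/kg). Vehicle 2% DMSO/4% Tween-80/4% propylene glycol with saline, freshly prepared. Scored as %MPE.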

[16] = tested on: Mus musculus; assay: Analgesic activity in CD1 mouse assessed as increase in tail flick latency at 1 mg/kg, ip measured at 60 mins relative to control; assay type: functional; in short: as §5
[17] = tested on: Mus musculus; assay: Analgesic activity in CD1 mouse assessed as increase in tail flick latency at 1 mg/kg, ip measured at 180 mins relative to control; assay type: functional; in short: as §5
[18] = tested on: Mus musculus; assay: Analgesic activity in CD1 mouse assessed as increase in tail flick latency at 1 mg/kg, ip measured at 360 mins relative to control; assay type: functional; in short: as §5
[19] = tested on: Squirrel monkey; assay: Induction of CB1-related discriminative stimulus effect in squirrel monkey at 0.001 mg/kg, im after 1 hr; assay type: functional, organism-based; details: Saimiri sciureus
In short: (§6)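 Squirrel monkeys trained on two levers to discriminate 0.01 mg/kg im CB1 agonist from vehicle. After im test dosing, sequential sessions began at 15, 30, 60, 120, 240, 480 and 960 min, with some groups also tested at 36 and 48 h. Measured percent responding on the agonist lever (≥90% counted as full substitution) and overall response rate.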

[20] = tested on: Squirrel monkey; assay: Induction of CB1-related discriminative stimulus effect in squirrel monkey at 0.001 mg/kg, im after 4 to 16 hrs; assay type: functional, organism-based; details: Saimiri sciureus; in short: as §6
[21] = tested on: Squirrel monkey; assay: Induction of CB1-related discriminative stimulus effect in squirrel monkey assessed as time required for 50% loss of full effect at 0.001 mg/kg, im; assay type: functional, organism-based; details: Saimiri sciureus; in short: as §6
[22] = tested on: Squirrel monkey; assay: Effect on response rate in squirrel monkey at 0.001 mg/kg, im; assay type: functional, organism-based; details: Saimiri sciureus; in short: as §6
[23] = tested on: Squirrel monkey; assay: Induction of CB1-related discriminative stimulus effect in squirrel monkey at 0.003 mg/kg, im measured within 15 mins; assay type: functional, organism-based; details: Saimiri sciureus; in short: as §6
[24] = tested on: Squirrel monkey; assay: Induction of CB1-related discriminative stimulus effect in squirrel monkey assessed as time required for 50% loss of full effect at 0.003 mg/kg, im; assay type: functional, organism-based; details: Saimiri sciureus; in short: as §6
[25] = tested on: Squirrel monkey; assay: Induction of CB1-related discriminative stimulus effect in squirrel monkey at 0.003 mg/kg, im measured after 24 hrs; assay type: functional, organism-based; details: Saimiri sciureus
[26] = tested on: Squirrel monkey; assay: Induction of CB1-related discriminative stimulus effect in squirrel monkey at 0.003 mg/kg, im measured at 36 hrs; assay type: functional, organism-based; details: Saimiri sciureus; in short: as §6
[27] = biological target: T1, Cannabinoid receptor 1; assay: Binding affinity to rat CB1 receptor
In short: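 Competition displacement of [3H]CP-55,940 from rat brain membranes (CB1 source). IC50 from nonlinear regression of competition curves, converted to Ki. Each experiment run in triplicate; Ki is the mean of three independent experiments.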

[28] = biological target: T2, Cannabinoid receptor 2; assay: Binding affinity to mouse CB2 receptor; in short: as §1
[29] = tested on: Squirrel monkey; assay: Effect on response rate in squirrel monkey at 0.003 mg/kg, im; assay type: functional, organism-based; details: Saimiri sciureus; in short: as §6
[30] = tested on: Rattus norvegicus; assay: Hypothermic activity in Sprague-Dawley rat assessed as decrease in rectal body temperature at 3 mg/kg, sc measured over 6 hrs; assay type: functional; in short: as §4
[31] = tested on: Rattus norvegicus; assay: Hypothermic activity in Sprague-Dawley rat assessed as time required for decrease in rectal body temperature at 0.03 to 3 mg/kg, sc; assay type: functional; in short: as §4
[32] = tested on: Rattus norvegicus; assay: Hypothermic activity in Sprague-Dawley rat assessed as time required for decrease in rectal body temperature at 0.1 to 3 mg/kg, sc; assay type: functional; in short: as §4

T1 sequence (P20272 whole entry): as above

CC1(C)Oc2cc(CC(=O)O)cc(O)c2[C@@H]2C[C@H](O)CC[C@H]21
Ki [1]: > 10 µM | Ki [2]: > 10 µM

CCCCOC(=O)C(C)(C)c1cc(O)c2c(c1)OC(C)(C)[C@@H]1CC[C@H](O)C[C@@H]21
t1/2 [3]: 2.8 min | t1/2 [4]: 5.6 min

CCCCOC(=O)C(C)(C)c1cc(O)c2c(c1)OC(C)(C)[C@@H]1CC[C@@H](CO)C[C@@H]21
Ki [1]: 0.0024 µM | Ki [2]: 0.0001 µM | Ki [5]: 3.1 nM | t1/2 [3]: 3.1 min | t1/2 [4]: 39.2 min | EC50 [6]: 2.5 nM | Emax [7]: 87% | EC50 [8]: 0.3 nM | Emax [9]: 82% | T [10]: 4.7 - 7.2 °C | Activity [11]: Dose-dependent effect | ED50 [11]: 0.04 mg/kg | T [12]: >4 °C | Activity [13]: inactive | Time [14]: 1 to 3 h | MPE [15]: 94% | MPE [16]: 96% | MPE [17]: 97% | MPE [18]: 58% | Activity [19]: Active | Activity [20]: inactive | T1/2 [21]: 48 min | Activity [22]: inactive

CC(C)(C(=O)O)c1cc(O)c2c(c1)OC(C)(C)[C@@H]1CC[C@@H](O)C[C@@H]21
Ki [1]: > 10 µM | Ki [2]: > 10 µM

CCCCCCC(C)(C)c1cc(O)c2c(c1)OC(C)(C)[C@@H]1CC=C(CO)C[C@@H]21
ED50 [11]: 0.04 mg/kg | Time [14]: 1 to 3 h | Activity [23]: Active | T1/2 [24]: 1.1 h | Activity [25]: Active | Activity [26]: inactive | Ki [27]: 0.7 nM | Ki [28]: 0.2 nM | Activity [29]: inactive

CCCCOC(=O)Cc1cc(O)c2c(c1)OC(C)(C)[C@@H]1CC[C@@H](O)C[C@@H]21
Ki [1]: 0.238 µM | Ki [2]: 0.317 µM | Ki [5]: 432 nM

CC(C)(C(=O)O)c1cc(O)c2c(c1)OC(C)(C)[C@@H]1CC[C@@H](CO)C[C@@H]21
Ki [1]: > 10 µM | Ki [2]: > 10 µM

CCCCOC(=O)C(C)(C)c1cc(O)c2c(c1)OC(C)(C)[C@@H]1CC=C(CO)C[C@@H]21
t1/2 [3]: 5 min | t1/2 [4]: 39.1 min | EC50 [6]: 4.6 nM | Emax [7]: 89% | EC50 [8]: 5.7 nM | Emax [9]: 83% | T [30]: 4.7 - 7.2 °C | Activity [11]: Dose-dependent effect | ED50 [11]: 0.04 mg/kg | Time [31]: 1 to 3 h | T [12]: >4 °C | Activity [13]: inactive

CC(C)(C(=O)O)c1cc(O)c2c(c1)OC(C)(C)[C@@H]1CC=C(CO)C[C@@H]21
Ki [1]: > 10 µM | Ki [2]: > 10 µM

CCCCOC(=O)Cc1cc(O)c2c(c1)OC(C)(C)[C@@H]1CC[C@H](O)C[C@@H]21
Ki [1]: 0.75 µM | Ki [2]: 0.654 µM | Ki [5]: 733 nM

CC1(C)Oc2cc(CC(=O)O)cc(O)c2[C@@H]2C[C@@H](O)CC[C@H]21
Ki [1]: > 10 µM | Ki [2]: > 10 µM

CC(C)(C(=O)O)c1cc(O)c2c(c1)OC(C)(C)[C@@H]1CC[C@H](O)C[C@@H]21
Ki [1]: > 10 µM | Ki [2]: > 10 µM

CCCCOC(=O)C(C)(C)c1cc(O)c2c(c1)OC(C)(C)[C@@H]1CC[C@@H](O)C[C@@H]21
t1/2 [3]: 2.7 min | t1/2 [4]: 10.2 min | EC50 [6]: 8.6 nM | Emax [7]: 85% | EC50 [8]: 9 nM | Emax [9]: 85% | T [30]: 4.7 - 7.2 °C | Activity [11]: Dose-dependent effect | ED50 [11]: 0.74 mg/kg | Time [32]: 1 to 3 h
